Source: ChEMBL document CHEMBL2176969, “O2-sulfonylethyl protected isopropylamine diazen-1-ium-1,2-diolates as nitroxyl (HNO) donors: synthesis, β-elimination fragmentation, HNO release, positive inotropic properties, and blood pressure lowering studies” (J Med Chem, 2012)
Blank lines part the entries; values can stand above or below the compound they belong to. Active and inactive are the calls of the source. The calls are words filed in the database; no cut-off is given here.

How the values were obtained:
[1] = Induction of nitroxyl release in 7.5% DMSO and 92.5% phosphate buffer at pH 7.4 at 200 uM after 48 hrs by LC-MS analysis; type: physicochemical; conditions: pH 7.4, 48 h
Outline: (§1)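 Donor at 200 μM with 1 mM trapping phosphine in 7.5% DMSO/92.5% phosphate buffer pH 7.4, 37 °C, with 5.05 μM 4-hydroxybenzophenone internal standard. Quenched with H₂O₂ after 2 or 48 h, dried, taken up in MeOH. HNO-derived amide quantified by LC–MS (ESI negative) from a standard curve; percent of 1 mol HNO/mol; mean of triplicates.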

[2] = Induction of nitrous oxide release in MeOH/TBS buffer at pH 10 at 25 mM after 2 hrs by gas chromatographic analysis; type: physicochemical; conditions: pH 10, 2 h, 25000 µM
Outline: (§2)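 Compound (0.04 mmol, 25 mM) in a sealed, inert-gas-flushed flask with 0.8 mL solvent: MeOH plus 500 mM Tris (0.2 mM EDTA), 1:1, at pH 7.4 or 10.0, ± 50 mM GSH, 37 °C. Headspace N₂O measured by GC with electron-capture detection against a standard curve. Yield assumes 2 HNO → 1 N₂O; mean of n = 3; pH-10 runs ended near pH 9.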

[3] = Induction of nitrous oxide release in MeOH/TBS buffer at pH 10 at 25 mM after 0.5 hrs by gas chromatographic analysis; type: physicochemical; conditions: pH 10, 0.5 h, 25000 µM; outline: as §2
[4] = Half life in phosphate buffer at pH 7.4 by spectrophotometric method; type: physicochemical
Outline: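 Decay followed by loss of diazeniumdiolate absorbance near 245 nm in pH 7.4 phosphate buffer with 5% DMSO at 37 °C. Half-life obtained from linear regression of ln(A_t − A_∞) against time.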

[5] = Induction of nitrous oxide release in MeOH/TBS buffer at pH 7.4 at 25 mM after 48 hrs by gas chromatographic analysis; type: physicochemical; conditions: pH 7.4, 48 h, 25000 µM; outline: as §2
[6] = Induction of nitrous oxide release in MeOH/TBS buffer at pH 7.4 at 25 mM after 48 hrs by gas chromatographic analysis in presence of glutathione; type: physicochemical; conditions: pH 7.4, 48 h, 25000 µM; outline: as §2
[7] = Induction of nitroxyl release in 7.5% DMSO and 92.5% phosphate buffer at pH 7.4 at 200 uM after 2 hrs by LC-MS analysis; type: physicochemical; conditions: pH 7.4, 2 h; outline: as §1
[8] = Induction of nitrous oxide release in MeOH/TBS buffer at pH 7.4 at 25 mM after 2 hrs by gas chromatographic analysis; type: physicochemical; conditions: pH 7.4, 2 h, 25000 µM; outline: as §2
[9] = Induction of nitrite release in phosphate buffer at pH 10 at 50 uM after 1.5 hrs by Griess reaction; type: physicochemical; conditions: Tris buffer, pH 10, 1.5 h, in the assay text read “Tris buffer” for “phosphate buffer”
Outline: (§3)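 Compound at 50 μM was incubated 1.5 h at 37 °C in phosphate buffer pH 7.4 or Tris buffer pH 10.0, both containing 5% DMSO. Nitrite was measured by Griess reaction and expressed as percent of the initial compound concentration; mean of n = 3.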

[10] = Induction of nitrous oxide release in MeOH/TBS buffer at pH 7.4 at 25 mM after 2 hrs by gas chromatographic analysis in presence of glutathione; type: physicochemical; conditions: pH 7.4, 2 h, 25000 µM; outline: as §2
[11] = Induction of nitrous oxide release in MeOH/TBS buffer at pH 7.4 at 25 mM after 0.5 hrs by gas chromatographic analysis in presence of glutathione; type: physicochemical; conditions: pH 7.4, 0.5 h, 25000 µM; outline: as §2
[12] = Induction of nitrous oxide release in MeOH/TBS buffer at pH 7.4 at 25 mM after 0.5 hrs by gas chromatographic analysis; type: physicochemical; conditions: pH 7.4, 0.5 h, 25000 µM; outline: as §2
[13] = Induction of nitrous oxide release in MeOH/TBS buffer at pH 10 at 25 mM after 0.5 hrs by gas chromatographic analysis in presence of glutathione; type: physicochemical; conditions: pH 10, 0.5 h, 25000 µM; outline: as §2
[14] = Induction of nitrite release in phosphate buffer at pH 7.4 at 50 uM after 1.5 hrs by Griess reaction; type: physicochemical; conditions: pH 7.4, 1.5 h; outline: as §3
[15] = Induction of nitrous oxide release in MeOH/TBS buffer at pH 10 at 25 mM after 2 hrs by gas chromatographic analysis in presence of glutathione; type: physicochemical; conditions: pH 10, 2 h, 25000 µM; outline: as §2
Mus musculus [16] = test: Antihypertensive activity in C57 mouse assessed as reduction of mean blood pressure at 22.5 mg/kg, po after 3 hrs relative to control; type: functional
Outline: (§4)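 Conscious C57 black mice dosed orally at 22.5 mg/kg (60.345 μmol/kg), vehicle water with 1% methylcellulose; vehicle-only controls (n = 6), treated n = 4 at 1 h, 5 at 3 h, 6 at 6 h. Noninvasive BP (systolic, diastolic; mean = average of the two) and heart rate read at 1, 3, 6 h; each value is the average of three consecutive readings per mouse.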

Mus musculus [17] = test: Antihypertensive activity in C57 mouse assessed as reduction of diastolic blood pressure at 22.5 mg/kg, po after 1 to 6 hrs relative to control; type: functional, organism-based; parameters: dose 22.5 mg/kg; conditions: Artery, in the assay text read “after 3 to 6 hrs” for “after 1 to 6 hrs”; outline: as §4
Mus musculus [18] = test: Antihypertensive activity in C57 mouse assessed as reduction of mean blood pressure at 22.5 mg/kg, po after 6 hrs relative to control; type: functional; outline: as §4
Mus musculus [19] = test: Effect on heart rate in C57 mouse at 22.5 mg/kg, po after 6 hrs relative to control; type: ADME, organism-based; parameters: dose 22.5 mg/kg, route oral; conditions: in vivo; outline: as §4
Mus musculus [20] = test: Antihypertensive activity in C57 mouse assessed as reduction of systolic blood pressure at 22.5 mg/kg, po after 1 hr relative to control; type: functional, Artery; outline: as §4
Heart [21] = test: Positive inotropic activity in C57BL/6 mouse Langendorff perfused heart assessed as left ventricular developed pressure at 100 uM measured for 20 mins; type: functional
Outline: (§5)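 Hearts from C57BL/6 mice perfused with Krebs-Henseleit buffer. After 20 min stabilisation with buffer, hearts were perfused with test compound (100 μM) or isoproterenol (100 μM, positive inotropic control) for 20 min. Heart rate, diastolic and systolic rates, and left ventricular developed pressure were recorded. Baseline contractile function was measured as LVDP.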

Mus musculus [22] = test: Antihypertensive activity in C57 mouse assessed as reduction of mean blood pressure at 22.5 mg/kg, po after 1 hr relative to control; type: functional; outline: as §4
Mus musculus [23] = test: Antihypertensive activity in C57 mouse assessed as reduction of systolic blood pressure at 22.5 mg/kg, po after 3 hrs relative to control; type: functional, Artery; outline: as §4
Heart [24] = test: Positive inotropic activity in C57BL/6 mouse Langendorff perfused heart assessed as rate of relaxation at 100 uM measured for 20 mins; type: functional; outline: as §5
Heart [25] = test: Effect on heart rate in C57BL/6 mouse Langendorff perfused heart at 100 uM measured for 20 mins; type: ADME, tissue-based
Outline: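 C57BL/6 mouse hearts perfused with Krebs–Henseleit buffer, stabilized 20 min, then perfused 20 min with compound at 100 μM; isoproterenol 100 μM as positive inotropic control. Heart rate, LVDP and rates of contraction and relaxation recorded.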

Heart [26] = test: Positive inotropic activity in C57BL/6 mouse Langendorff perfused heart assessed as rate of contraction at 100 uM measured for 20 mins; type: functional; outline: as §5
Mus musculus [27] = test: Effect on heart rate in C57 mouse at 22.5 mg/kg, po after 3 hrs relative to control; type: ADME, organism-based; parameters: dose 22.5 mg/kg, route oral; conditions: in vivo; outline: as §4
Mus musculus [28] = test: Effect on heart rate in C57 mouse at 22.5 mg/kg, po after 1 hr relative to control; type: ADME, organism-based; parameters: dose 22.5 mg/kg, route oral; conditions: in vivo; outline: as §4
Mus musculus [29] = test: Antihypertensive activity in C57 mouse assessed as reduction of systolic blood pressure at 22.5 mg/kg, po after 6 hrs relative to control; type: functional, Artery; outline: as §4

SMILES: CC(C)N/[N+]([O-])=N/OCCS(=O)(=O)NOCc1ccccc1
- Activity [1]: 55.4%
- Activity [2]: 61.3%
- Activity [3]: 56.8%
- half-life [4]: 396 min
- Activity [5]: 27.5%
- Activity [6]: 0.8%
- Activity [7]: 47.3%
- Activity [8]: 9.7%
- Activity [9]: 24%
- Activity [10]: 0.4%
- Activity [11]: 0.3%
- Activity [12]: 3.8%
- Activity [13]: 24.2%
- Activity [14]: 6%
- Activity [15]: 30.3%

SMILES: CC(C)N/[N+]([O-])=N/OCS(C)(=O)=O
- Activity [1]: 4%
- Activity [7]: 0.31%
- Activity [9]: 4.6%
- Activity [14]: 0.4%

SMILES: CC(C)N(C(=O)OC(C)(C)C)/[N+]([O-])=N/OCCS(C)(=O)=O
- Activity [1]: 7.2%
- Activity [7]: 5.1%
- Activity [9]: 25.4%
- Activity [14]: 28.6%

SMILES: COS(=O)(=O)CCO/N=[N+](\[O-])NC(C)C
- Activity [2]: 15.1%
- Activity [3]: 16.7%
- half-life [4]: 1030 min
- Activity [5]: 1.9%
- Activity [6]: 0.2%
- Activity [8]: 1.9%
- Activity [9]: 42%
- Activity [10]: 0.4%
- Activity [11]: 0.2%
- Activity [12]: 1.4%
- Activity [13]: 1.2%
- Activity [14]: 10.6%
- Activity [15]: 1.3%

SMILES: CONS(=O)(=O)CCO/N=[N+](\[O-])NC(C)C
- Activity [1]: 51.3%
- Activity [2]: 62.9%
- Activity [3]: 52.6%
- half-life [4]: 534 min
- Activity [5]: 33.5%
- Activity [6]: 1.8%
- Activity [7]: 46.2%
- Activity [8]: 12.9%
- Activity [9]: 10.4%
- Activity [10]: 0.5%
- Activity [11]: 0.4%
- Activity [12]: 5.9%
- Activity [13]: 17.3%
- Activity [14]: 0.8%
- Activity [15]: 29%

SMILES: CC(C)N/[N+]([O-])=N/OCCS(C)(=O)=O
- mean blood pressure (Mus musculus [16]): 83.6 mmHg
- Activity [1]: 61.4%
- Activity (Mus musculus [17]): Active
- Activity [2]: 62.2%
- mean blood pressure (Mus musculus [18]): 87.5 mmHg
- Activity [3]: 52.9%
- half-life [4]: 918 min
- Activity [5]: 10.4%
- Activity (Mus musculus [19]): 442 bpm
- systolic blood pressure (Mus musculus [20]): 120.2 mmHg
- Activity [6]: 0.1%
- Activity (Heart [21]): 187 cmH2O
- Activity [7]: 51.2%
- mean blood pressure (Mus musculus [22]): 95.4 mmHg
- Activity [8]: 1.6%
- systolic blood pressure (Mus musculus [23]): 103.4 mmHg
- Activity (Heart [24]): -5330 cmH2O/ms
- Activity [9]: 26%
- Activity [10]: 0.9%
- Activity (Heart [25]): 269 bpm
- Activity (Heart [26]): 5698 cmH2O/ms
- Activity [11]: 1.3%
- Activity [12]: 0.5%
- Activity (Mus musculus [27]): 488 bpm
- Activity [13]: 0.4%
- Activity [14]: 1.8%
- Activity [15]: 2.2%
- Activity (Mus musculus [28]): 531 bpm
- systolic blood pressure (Mus musculus [29]): 114.4 mmHg

SMILES: CC(C)NCC(O)c1ccc(O)c(O)c1 (configuration not stated) [ISOPROTERENOL]
- Activity (Heart [21]): 157 cmH2O
- Activity (Heart [24]): -5882 cmH2O/ms
- Activity (Heart [25]): 334 bpm
- Activity (Heart [26]): 5330 cmH2O/ms

More lines, now with the values ahead:

- Activity [1]: 5.1%
- Activity [2]: 5.7%
- Activity [3]: 5.9%
- half-life [4]: 2.3 min
- Activity [5]: 7%
- Activity [6]: 6.8%
- Activity [7]: 5.4%
- Activity [8]: 8.3%
- Activity [9]: 36%
- Activity [10]: 7.4%
- Activity [11]: 6.1%
- Activity [12]: 9.4%
- Activity [13]: 8.5%
- Activity [14]: 62%
- Activity [15]: 9.5%
SMILES: CC(C)N[N+]([O-])=N[O-].[Na+]

- Activity [1]: 85.7%
- Activity [7]: 85.9%
SMILES: [Na+].[Na+].[O-][N+]([O-])=NO [ANGELI'S SALT]

- half-life [4]: 41 min
SMILES: CC(=O)OCO/N=[N+](\[O-])NC(C)C
